{"source": "paper PMC3281520", "about": "(Nature chemical biology, 2012)", "key": {"[1]": {"biological_target": "T1, ProRS (amino acids 998–1513 of human EPRS) (Homo sapiens, UniProt P07814)", "T1 sequence (P07814 998-1512 limits assumed)": "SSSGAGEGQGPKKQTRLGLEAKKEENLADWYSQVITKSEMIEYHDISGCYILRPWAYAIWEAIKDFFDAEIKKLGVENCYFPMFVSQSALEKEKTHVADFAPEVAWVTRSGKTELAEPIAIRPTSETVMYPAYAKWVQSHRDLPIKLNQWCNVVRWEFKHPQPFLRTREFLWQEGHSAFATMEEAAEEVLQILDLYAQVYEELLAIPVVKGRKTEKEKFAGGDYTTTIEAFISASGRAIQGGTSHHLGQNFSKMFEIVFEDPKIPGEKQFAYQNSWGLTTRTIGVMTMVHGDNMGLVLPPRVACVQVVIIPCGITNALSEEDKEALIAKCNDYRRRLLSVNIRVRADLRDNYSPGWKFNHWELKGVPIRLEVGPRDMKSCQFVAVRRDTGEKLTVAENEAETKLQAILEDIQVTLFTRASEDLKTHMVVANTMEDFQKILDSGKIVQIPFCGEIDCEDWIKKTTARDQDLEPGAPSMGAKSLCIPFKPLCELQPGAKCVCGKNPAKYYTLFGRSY", "assay": "[3H]-HFol binding to immobilized ProRS", "outline": "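His6-tagged human EPRS prolyl-tRNA synthetase domain, expressed in E. coli, immobilized on Ni-NTA beads. Beads washed twice in ice-cold buffer; bound counts by scintillation, with beads given tag-free E. coli extract as background.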"}, "[2]": {"tested_on": "primary murine CD4+ CD25− T cells", "assay": "Th17 cell differentiation", "assay_type": "cell-based, mouse", "outline": "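CD4+ CD25− T cells from spleens and peripheral lymph nodes of wild-type C57B/6 mice, TCR-activated under Th17-polarizing conditions with test compound and amino acid supplements: 10x EAA or NEAA mixes, or single amino acids at 1 mM. Day 4 restimulation with PMA 10 nM, ionomycin and brefeldin A for 4–5 h. Intracellular cytokine staining, flow cytometry; % IL-17+ IFNγ− cells, triplicate wells, SD.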"}, "[3]": {"tested_on": "translation in rabbit reticulocyte lysate (RRL)", "assay": "Cell free in vitro translation in rabbit reticulocyte lysate", "assay_type": "biochemical", "conditions": "for effect on translation of luciferase RNA in RRL: cell free, luminescence assay (Fig. 2a, 2b); for translation of Nopropep (proline-free polypeptide) in RRL / translation of Propep (polypeptide with proline dipeptide) in RRL: inhibitor 1 μM, anti-myc Western blot (Fig. 2c)", "outline": "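Rabbit reticulocyte lysate per kit instructions, standard amino acid mix diluted 5-fold; sometimes preincubated at 30 degrees with another RNA to deplete endogenous charged tRNAs. Luciferase mRNA translation read by luciferase luminescence. Rescue with amino acid mixtures or single amino acids at 1 mM each; triplicates, SD. Myc-tagged peptides ± proline dipeptide: inhibitors 1 μM, proline 1 mM, anti-myc Western blot.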"}, "AAR pathway in MEFs": {"tested_on": "AAR pathway in MEFs", "assay": "AAR pathway activation in MEFs", "assay_type": "cell-based, mouse", "conditions": "2 hours (Fig. 5a); for stimulation of GCN2 phosphorylation in the presence of proline: 2 mM proline", "outline": "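MEFs grown in 10% FCS/DMEM, then exposed to test compound with or without 2 mM proline for 2 h. Lysis was in RIPA with 5 mM EDTA, phosphatase and protease inhibitors. Western blot for total GCN2 and Thr898-phospho-GCN2; three separate experiments. For CHOP: 50 nM test compound ± 2 mM proline, lysis 6 h later, CHOP Western blot with cytoplasmic actin as loading control.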"}, "[4]": {"biological_target": "prolyl tRNA synthetase domain of human EPRS (ProRS) (Homo sapiens, UniProt P07814)", "assay": "Assay of ProRS activity", "assay_type": "biochemical"}, "mTORC1 signaling": {"tested_on": "mTORC1 signaling", "assay": "mTORC1 signaling in T cells and fibroblasts", "assay_type": "cell-based, mouse", "conditions": "100 nM HF in MEFs (Supplementary Fig. 10)"}, "[5]": {"assay": "Intracellular HF levels by anti-HF ELISA", "assay_type": "in vitro ADME, mouse", "conditions": "MEFs, 2 mM proline, 2 hours (Supplementary Fig. 11)"}, "[6]": {"tested_on": "mouse embryo fibroblasts (MEFs)", "assay": "ECM gene expression and protein production in fibroblasts", "assay_type": "cell-based", "outline": "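MEFs in 10% FCS/DMEM were treated with 50 nM test compound and/or 2 mM proline. Exposure was 4 h for CHOP and S100A4 and 24 h for Col1A1 and Col1A2. mRNA by quantitative RT-PCR, normalised to TBP, relative to untreated. Triplicate determinations from triplicate plates; two-tailed Student's t test for compound alone versus compound plus proline.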"}, "[7]": {"tested_on": "prolyl-tRNA charging in the RRL system", "assay": "tRNA charging in RRL", "assay_type": "biochemical, rabbit", "conditions": "doses comparable to those that inhibit translation (Fig. 2d)", "outline": "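Rabbit reticulocyte lysate incubated with 1 μCi 14C-proline or 35S-methionine, added bovine tRNA and 2 μM puromycin to block use of charged tRNA in translation, with or without test compound. Total tRNA then extracted with a small-RNA isolation kit. Radioactivity in tRNA measured by liquid scintillation counting; triplicates, SD.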"}}}
{"molecule": "C[C@H](N)C(=O)NS(=O)(=O)OC[C@H]1O[C@@H](n2cnc3c(N)ncnc32)[C@H](O)[C@@H]1O", "note": "[AlaSAd, alanyl sulfamoyl adenosine]", "values": [{"measurement": "inhibition of binding of [3H]-HFol to ProRS at 50 nM", "setting": "[1]; 50 nM (Fig. 4a)", "value": "partially inhibited"}]}
{"molecule": "C[C@@H]1C[C@H](C)C[C@H](C)[C@@H](O)CC(=O)O[C@H]([C@@H]2CCC[C@H]2C(=O)O)C/C=C/C=C(/C#N)[C@H](O)[C@@H](C)C1", "note": "[Borrelidin, borrelidin]", "values": [{"measurement": "Th17 cell differentiation", "setting": "[2]; Th17 polarizing conditions, borrelidin 6 nM (Supplementary Fig. 13)", "value": "inhibited"}, {"measurement": "effects on Th17 differentiation on addition of excess cognate amino acid", "setting": "[2]; threonine 1 mM (Fig. 6b)", "value": "reversed"}]}
{"molecule": "O=C(C[C@H]1NCCC[C@@H]1O)Cn1cnc2ccccc2c1=O", "note": "[FF, febrifugine]", "values": [{"measurement": "effect on translation of luciferase RNA in RRL", "setting": "[3]", "value": "inhibited"}, {"measurement": "translation of Nopropep (proline-free polypeptide) in RRL", "setting": "[3]", "value": "no effect"}, {"measurement": "translation of Propep (polypeptide with proline dipeptide) in RRL", "setting": "[3]", "value": "prevent translation"}, {"measurement": "stimulation of GCN2 phosphorylation in the presence of proline", "setting": "AAR pathway in MEFs", "value": "abrogated"}, {"measurement": "GCN2 phosphorylation in fibroblasts", "setting": "AAR pathway in MEFs", "value": "stimulation"}]}
{"molecule": "O=C(CC1NCCCC1O)Cn1cnc2cc(Br)c(Cl)cc2c1=O", "note": "(stereo not shown) [HF, halofuginone]", "values": [{"measurement": "competition of [3H]-HFol binding to ProRS", "setting": "[1]; Fig. 3a", "value": "competed"}, {"measurement": "Th17 differentiation in HF-treated T cells with individual amino acid supplement", "setting": "[2]; 10 nM HF, proline 1 mM, only proline effective (Fig. 6a)", "value": "rescued"}, {"measurement": "effect on translation of luciferase RNA in RRL", "setting": "[3]", "value": "inhibited"}, {"measurement": "translation of Nopropep (proline-free polypeptide) in RRL", "setting": "[3]", "value": "no effect"}, {"measurement": "translation of Propep (polypeptide with proline dipeptide) in RRL", "setting": "[3]", "value": "prevent translation"}, {"measurement": "translation inhibited by HF, after supplementation of RRL with excess amino acids", "setting": "[3]; proline 1 mM, only proline is effective (Fig. 2a)", "value": "restores"}, {"measurement": "stimulation of GCN2 phosphorylation in the presence of proline", "setting": "AAR pathway in MEFs", "value": "abrogated"}, {"measurement": "GCN2 phosphorylation in fibroblasts", "setting": "AAR pathway in MEFs", "value": "stimulation"}, {"measurement": "Ki", "setting": "[4]", "value": 18.3, "unit": "nM"}, {"measurement": "inhibition of mTORC1 signaling", "setting": "mTORC1 signaling", "value": "without concomitant inhibition"}, {"measurement": "intracellular accumulation of HF on proline addition", "setting": "[5]", "value": "not affected"}, {"measurement": "inhibition of ECM proteins in the presence of proline", "setting": "[6]; 2 mM proline in the media (Supplementary Fig. 15)", "value": "reversed"}, {"measurement": "production of secreted Type I procollagen and of fibronectin", "setting": "[6]; 24 hours treatment (Fig. 6d)", "value": "dramatically inhibited"}, {"measurement": "expression of mRNA encoding CHOP", "setting": "[6]; MEFs, HF 50 nM, 4 hours (Fig. 6c)", "value": "stimulated"}, {"measurement": "mRNA levels of Col1A1, Col1A2, and S100A4", "setting": "[6]; MEFs, HF 50 nM, 4 hours (S100A4) or 24 hours (Col1A1, Col1A2), restored by proline (Fig. 6c)", "value": "inhibits"}, {"measurement": "35S-methionine incorporation into total protein", "setting": "[6]; doses that inhibit ECM protein production (Fig. 6d)", "value": "did not significantly change"}, {"measurement": "incorporation of 14C-Pro into tRNA", "setting": "[7]", "value": "inhibited"}]}
